Source: ChEMBL document CHEMBL4387703, “Lead optimization and biological evaluation of fragment-based cN-II inhibitors” (Eur J Med Chem, 2019)
The source made the active and inactive calls. The rule behind the calls is not given here.

Columns and labels:
[1] = molecular target: 5'-nucleotidase (Homo sapiens) (UniProt P21589); test: Inhibition of recombinant cN-II (unknown origin) assessed as reduction in inorganic phosphate production at 1 mM pre-incubated for 10 mins followed by addition of IMP as substrate and measured after 5 mins by malachite green based assay relative to control
Method in brief: (§1)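 Purified recombinant cN-II (0.1 μM final) in 50 mM imidazole pH 6.5, 500 mM NaCl and 10 mM MgCl2 was preincubated on ice with compound for 10 min. IMP (50 μM, equimolar Mg) was then added for 5 min at 37 °C.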

[2] = molecular target: 5'-nucleotidase (Homo sapiens) (UniProt P21589); test: Inhibition of recombinant cN-II (unknown origin) assessed as reduction in inorganic phosphate production at 200 uM pre-incubated for 10 mins followed by addition of IMP as substrate and measured after 5 mins by malachite green based assay relative to control; method in brief: as §1
[3] = molecular target: T1, 5'-nucleotidase (Rattus norvegicus) (UniProt P21588); test: Inhibition of purified rat liver 5'-nucleotidase using IMP as substrate assessed as reduction in substrate dephosphorylation at 2 to 6 mM
T1 sequence (whole entry): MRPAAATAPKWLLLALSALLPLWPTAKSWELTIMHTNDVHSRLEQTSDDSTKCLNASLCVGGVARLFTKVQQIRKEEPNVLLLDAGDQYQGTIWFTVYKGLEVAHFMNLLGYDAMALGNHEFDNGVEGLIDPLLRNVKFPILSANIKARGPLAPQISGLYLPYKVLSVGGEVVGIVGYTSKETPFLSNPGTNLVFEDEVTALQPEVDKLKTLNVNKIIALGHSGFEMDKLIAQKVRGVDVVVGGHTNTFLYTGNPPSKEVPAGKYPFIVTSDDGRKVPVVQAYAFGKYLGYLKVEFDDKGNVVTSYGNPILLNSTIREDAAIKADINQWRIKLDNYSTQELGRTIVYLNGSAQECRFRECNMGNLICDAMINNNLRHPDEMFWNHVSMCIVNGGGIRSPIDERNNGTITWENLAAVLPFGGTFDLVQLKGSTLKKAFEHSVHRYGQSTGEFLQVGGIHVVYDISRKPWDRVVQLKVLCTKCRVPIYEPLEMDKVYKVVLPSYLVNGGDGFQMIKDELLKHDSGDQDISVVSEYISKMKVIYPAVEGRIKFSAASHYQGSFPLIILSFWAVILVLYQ

[4] = molecular target: T1, 5'-nucleotidase (Rattus norvegicus); test: Inhibition of purified rat liver 5'-nucleotidase using IMP as substrate assessed as reduction in substrate dephosphorylation at 7 to 10 mM

Chain of 5'-nucleotidase (Homo sapiens) (P21589 whole entry): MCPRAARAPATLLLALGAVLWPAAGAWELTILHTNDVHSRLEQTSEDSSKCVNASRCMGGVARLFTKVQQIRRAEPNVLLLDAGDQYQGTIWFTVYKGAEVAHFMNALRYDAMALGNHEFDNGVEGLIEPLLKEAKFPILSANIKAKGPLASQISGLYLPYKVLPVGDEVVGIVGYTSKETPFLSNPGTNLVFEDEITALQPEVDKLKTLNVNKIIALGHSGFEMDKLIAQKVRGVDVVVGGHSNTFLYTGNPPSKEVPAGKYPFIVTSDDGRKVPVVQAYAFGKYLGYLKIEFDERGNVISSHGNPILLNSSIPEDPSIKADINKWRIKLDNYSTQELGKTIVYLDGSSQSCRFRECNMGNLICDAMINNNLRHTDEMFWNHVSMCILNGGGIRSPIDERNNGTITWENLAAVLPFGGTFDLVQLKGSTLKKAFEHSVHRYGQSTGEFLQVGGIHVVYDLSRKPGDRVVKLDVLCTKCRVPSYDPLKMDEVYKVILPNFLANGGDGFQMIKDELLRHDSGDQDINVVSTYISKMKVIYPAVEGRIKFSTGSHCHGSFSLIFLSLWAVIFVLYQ

`Nc1ncnc2ncn(COCc3ccccc3)c12` was tested, and the inhibition [1] was “inactive”.
For `O=C(Nc1ncnc2[nH]cnc12)c1cccc(-c2ccccc2-c2nn[nH]n2)c1`, the inhibition [2] was 27%.
For `CCOP(=O)(O)Cn1cnc(-c2cccc(-c3cccc(C(=O)Nc4ncnc5ncn(COCc6ccccc6)c45)c3)c2)c1`, the inhibition [2] was 60%.
For `CCOP(=O)(Cn1cnc2c(NC(=O)c3cccc(-c4ccccc4)c3)ncnc21)OCC`, the inhibition [2] was 47%.
`CCOC(=O)Cn1cnc2c(N)ncnc21` gave an inhibition [2] of 3%.
For `CCOP(=O)(Cn1cnc2c(N)ncnc21)OCC`, the inhibition [1] was “inactive”.
With `O=C(Nc1ncnc2[nH]cnc12)c1cccc(-c2ccccc2)c1` the inhibition [2] was 68%.
`CCOC(=O)Cn1cnc2c(NC(=O)c3cccc(-c4ccccc4)c3)ncnc21` gave an inhibition [2] of 60%.
Work on `CCOC(=O)Cn1cnc2c(NC(=O)c3ccc(-c4ccccc4-c4nn[nH]n4)cc3)ncnc21` yielded an inhibition [2] of 27%.
`O=C(Nc1ncnc2c1ncn2COCc1ccccc1)c1cccc(-c2ccccc2)c1` gave an inhibition [2] of 34%.
With `O=C(Nc1ncnc2c1ncn2Cc1ccccc1)c1cccc(-c2ccccc2)c1` the inhibition [2] was 57%.
`CC(=O)OCCn1cnc2c(NC(=O)c3cccc(-c4ccccc4)c3)ncnc21` gave an inhibition [2] of 62%.
Compound `O=C(Nc1ncnc2[nH]cnc12)c1cccc(-c2ccc(-c3nn[nH]n3)cc2)c1` has an inhibition [2] of 60%.
For `O=C(Nc1ncnc2[nH]cnc12)c1ccccc1-c1ccc(-c2nn[nH]n2)cc1`, the inhibition [2] was 30%.
In the case of `O=C(Nc1ncnc2[nH]cnc12)c1cccc(-c2cccc(-c3nn[nH]n3)c2)c1`, the inhibition [2] is reported as 50%.
Compound `O=C(O)Cn1cnc2c(NC(=O)c3cccc(-c4ccccc4)c3)ncnc21` has an inhibition [2] of 62%.
`Nc1ncnc2c1ncn2COCc1ccccc1` was tested, and the inhibition [1] was 13%.
`O=C(Nc1ncnc2c1ncn2CCO)c1cccc(-c2ccccc2)c1` gave an inhibition [2] of 46%.
With `Nc1ncnc2ncn(Cc3ccccc3)c12` the inhibition [1] was 26%.
With `CC(=O)OCCn1cnc2c(N)ncnc21` the inhibition [1] was “inactive”.
For `O=C(Nc1ncnc2nc[nH]c12)c1cccc(-c2cccc(-c3cn(CP(=O)(O)O)cn3)c2)c1`, the inhibition [2] was 49%.
Compound `O=C(Nc1ncnc2[nH]cnc12)c1ccc(-c2ccccc2-c2nn[nH]n2)cc1` has an inhibition [2] of 10%.
Work on `CC(C)CSC[C@H]1O[C@@H](n2cnc3c(N)ncnc32)[C@H](O)[C@@H]1O` yielded an inhibition [3] of 50%.
With `CCOP(=O)(O)Cn1cnc(-c2cccc(-c3cccc(C(=O)Nc4ncnc5nc[nH]c45)c3)c2)c1` the inhibition [2] was 75%.
Compound `Nc1ncnc2c1ncn2Cc1ccccc1` has an inhibition [1] of 23%.
`O=C(Nc1ncnc2ncn(COCc3ccccc3)c12)c1cccc(-c2ccccc2)c1` showed an inhibition [2] of 50%.
With `O=C(Nc1ncnc2ncn(Cc3ccccc3)c12)c1cccc(-c2ccccc2)c1` the inhibition [2] was 52%.
`CC(C)CSC[C@H]1O[C@@H](n2cnc3c(=O)[nH]cnc32)[C@H](O)[C@@H]1O` showed an inhibition [4] of 50%.
